What was measured:
A549 [1] = experiment: Disruption of mitochondrial membrane potential in human A549 cells after 48 hrs by Rhodamine-123 staining based spectrofluorometry; format: functional, cell-based
Outline: (§1)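 Cells were seeded at 5×10^5 cells/mL overnight and treated with 0.5, 1 and 2 µM compound; the methods say 24 h and the results text says 48 h. Trypsinised cells were washed and stained with rhodamine-123 (2 µM in PBS) for 30 min at room temperature in the dark, washed and read by spectrofluorometer. Data are mean ± SD of three independent experiments.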

MDA-MB-231 [2] = experiment: Disruption of mitochondrial membrane potential in human MDA-MB-231 cells after 48 hrs by Rhodamine-123 staining based spectrofluorometry; format: functional, cell-based; outline: as §1
A549 [3] = experiment: Induction of reactive oxygen species generation in human A549 cells at 0.5 to 2 uM after 48 hrs by carboxy-DCFDA staining based spectrofluorometry relative to control; format: functional
MDA-MB-231 [4] = experiment: Induction of reactive oxygen species generation in human MDA-MB-231 cells at 0.5 to 2 uM after 48 hrs by carboxy-DCFDA staining based spectrofluorometry relative to control; format: functional
A549 [5] = experiment: Induction of apoptosis in human A549 cells assessed as viable cells at 0.5 uM after 24 hrs by Annexin V-FITC/PI dual staining based flow cytometry (reference value: 85%); format: functional; settings: A549, 24 h, read-out: Activity
A549 [6] = experiment: Induction of apoptosis in human A549 cells assessed as early apoptotic cells at 0.5 uM after 24 hrs by Annexin V-FITC/PI dual staining based flow cytometry (reference value: 5.3%); format: functional
A549 [7] = experiment: Induction of apoptosis in human A549 cells assessed as necrotic cells at 0.5 uM after 24 hrs by Annexin V-FITC/PI dual staining based flow cytometry (reference value: 5.2%); format: functional
A549 [8] = experiment: Induction of apoptosis in human A549 cells assessed as late apoptotic cells at 1 uM after 24 hrs by Annexin V-FITC/PI dual staining based flow cytometry (reference value: 4.5%); format: functional
A549 [9] = experiment: Induction of apoptosis in human A549 cells assessed as necrotic cells at 1 uM after 24 hrs by Annexin V-FITC/PI dual staining based flow cytometry (reference value: 5.2%); format: functional
MDA-MB-231 [10] = experiment: Induction of apoptosis in human MDA-MB-231 cells assessed as viable cells at 1 uM after 24 hrs by Annexin V-FITC/PI dual staining based flow cytometry (reference value: 91%); format: functional; settings: MDA-MB-231, 24 h, read-out: Activity
MDA-MB-231 [11] = experiment: Induction of apoptosis in human MDA-MB-231 cells assessed as late apoptotic cells at 1 uM after 24 hrs by Annexin V-FITC/PI dual staining based flow cytometry (reference value: 6.2%); format: functional
MDA-MB-231 [12] = experiment: Induction of apoptosis in human MDA-MB-231 cells assessed as viable cells at 2 uM after 24 hrs by Annexin V-FITC/PI dual staining based flow cytometry (reference value: 91%); format: functional; settings: MDA-MB-231, 24 h, read-out: Activity
MDA-MB-231 [13] = experiment: Induction of apoptosis in human MDA-MB-231 cells assessed as necrotic cells at 2 uM after 24 hrs by Annexin V-FITC/PI dual staining based flow cytometry (reference value: 1.9%); format: functional
MDA-MB-231 [14] = experiment: Induction of apoptosis in human MDA-MB-231 cells after 24 hrs by Annexin V-FITC/PI dual staining based flow cytometry; format: functional, cell-based
[15] = Cytotoxicity against human PC3 cells assessed as growth inhibition after 72 hrs by MTT assay; format: functional, cell-based; settings: PC-3, 72 h
Outline: (§2)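 Cells in RPMI 1640 (PC-3, A549, MDA-MB-231) or DMEM (U87MG, MCF-7) with 10% FBS, passages 4-10, were seeded at 3000-5000 per well and left 24 h. Compounds in DMSO/medium were added for 72 h; DMSO served as control. MTT (5 mg/mL) was added for 4 h and formazan dissolved in DMSO. Absorbance was read at 570 nm minus 630 nm. % inhibition was taken versus DMSO, with IC50 by probit; mean ± SD of three experiments in triplicate.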

A549 [16] = experiment: Cytotoxicity against human A549 cells assessed as growth inhibition after 72 hrs by MTT assay; format: functional, cell-based; settings: A549, 72 h; outline: as §2
[17] = Cytotoxicity against human U87MG cells assessed as growth inhibition after 72 hrs by MTT assay; format: functional, cell-based, U-87MG ATCC; settings: U-87 MG; outline: as §2
MDA-MB-231 [18] = experiment: Cytotoxicity against human MDA-MB-231 cells assessed as growth inhibition after 72 hrs by MTT assay; format: functional, cell-based; settings: MDA-MB-231, 72 h; outline: as §2
MDA-MB-231 [19] = experiment: Cytotoxicity against human MDA-MB-231 cells assessed as inhibition of colony formation after 24 hrs by methylene blue staining-based assay; format: functional, cell-based
Outline: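 Clonogenic assay. Cells were plated at 500 per well and allowed to adhere 24 h. Compound was added at 0.1, 1 and 10 µM for 24 h, then medium was replaced and cells grown a further 14 days. Colonies were fixed with 4% paraformaldehyde, stained with 0.5% methylene blue in PBS for 30 min, rinsed and photographed.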

A549 [20] = experiment: Antimigratory activity in human A549 cells at 0.5 to 2 uM measured after 24 to 48 hrs by wound healing assay; format: functional, cell-based
Outline: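 Wound-healing assay. Cells were seeded at 5×10^5 per well and grown 24 h to a confluent monolayer, then scratched once across the middle with a sterile pipette tip and washed twice with PBS. Compound was added at 0.5, 1 and 2 µM. Wound closure was photographed by phase-contrast microscopy at 0, 24 and 48 h in three or more random fields.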

A549 [21] = experiment: Cell cycle arrest in human A549 cells assessed as accumulation at S phase at 0.5 uM after 24 to 48 hrs by propidium iodide staining based flow cytometry (reference value: 18.3%); format: functional
Outline: (§3)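 Cells were seeded at 1×10^6 per well and treated 24 h later with 0.5, 1 or 2 µM compound; DMSO-treated cells served as control. Methods give harvest at 48 h (floating plus trypsinised cells); the figure legend says 24 h. Cells were fixed in 70% ethanol for 30 min at 4 °C and stained with PI, Triton X-100 and RNase A for 15 min in the dark. 10000 events were counted by flow cytometry.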

A549 [22] = experiment: Cell cycle arrest in human A549 cells assessed as accumulation at G2/M phase at 1 uM after 24 to 48 hrs by propidium iodide staining based flow cytometry (reference value: 22.3 to 31%); format: functional; outline: as §3
A549 [23] = experiment: Cell cycle arrest in human A549 cells assessed as accumulation at G0/G1 phase at 2 uM after 24 to 48 hrs by propidium iodide staining based flow cytometry (reference value: 49.1%); format: functional; outline: as §3
A549 [24] = experiment: Cell cycle arrest in human A549 cells assessed as accumulation at S phase at 2 uM after 24 to 48 hrs by propidium iodide staining based flow cytometry (reference value: 18.3%); format: functional; outline: as §3
MDA-MB-231 [25] = experiment: Cell cycle arrest in human MDA-MB-231 cells assessed as accumulation at S phase at 1 uM after 24 to 48 hrs by propidium iodide staining based flow cytometry (reference value: 4.6%); format: functional; outline: as §3
MDA-MB-231 [26] = experiment: Cell cycle arrest in human MDA-MB-231 cells assessed as accumulation at S phase at 2 uM after 24 to 48 hrs by propidium iodide staining based flow cytometry (reference value: 4.6%); format: functional; outline: as §3
MDA-MB-231 (human) = experiment: Induction of apoptosis in human MDA-MB-231 cells assessed as late apoptotic cells at 2 uM after 24 hrs by Annexin V-FITC/PI dual staining based flow cytometry (reference value: 4.5%)

Structure (SMILES): O=C1c2ccccc2Nc2ccccc2N1Cc1cn(Cc2ccccc2)nn1
- Activity (A549 [1]): Dose-dependent effect
- Activity (MDA-MB-231 [2]): Dose-dependent effect
- fold change (FC) (A549 [3]): 1.8
- fold change (FC) (MDA-MB-231 [4]): 2.09
- viability at 0.5 µM (A549 [5]): 75%
- Activity (A549 [6]): 9.4%
- Activity (A549 [7]): 2.5%
- Activity (A549 [8]): 10.7%
- Activity (A549 [9]): 1.9%
- viability at 1 µM (MDA-MB-231 [10]): 73%
- Activity (MDA-MB-231 [11]): 11.5%
- viability at 2 µM (MDA-MB-231 [12]): 62%
- Activity (MDA-MB-231 [13]): 2.5%
- Activity (MDA-MB-231 [14]): Dose-dependent effect
- IC50 [15]: 4210 nM
- IC50 (A549 [16]): 710 nM
- IC50 [17]: 6970 nM
- IC50 (MDA-MB-231 [18]): 730 nM
- inhibition (MDA-MB-231 [19]): Dose-dependent effect
- inhibition (A549 [20]): Dose-dependent effect
- Activity (A549 [21]): 19.5%
- Activity (A549 [22]): 43.6%
- Activity (A549 [23]): 34.7%
- Activity (A549 [24]): 13.8%
- Activity (MDA-MB-231 [25]): 6.7%
- Activity (MDA-MB-231 [26]): 5.5%
- Activity (MDA-MB-231 (human)): 17%

From ChEMBL document CHEMBL3763097, “Synthesis and biological evaluation of 5,10-dihydro-11H-dibenzo[b,e][1,4]diazepin-11-one structural derivatives as anti-cancer and apoptosis inducing agents” (Eur J Med Chem, 2016)
